Source: ChEMBL document CHEMBL1127542, “Inhibitors of acyl-CoA:cholesterol O-acyl transferase (ACAT) as hypocholesterolemic agents. 8. Incorporation of amide or amine functionalities into a series of disubstituted ureas and carbamates. Effects on ACAT inhibition in vitro and efficacy in vivo” (J Med Chem, 1994)
Active and inactive are the calls of the source. The calls are words filed in the database; no cut-off is given here.

species on record: Rattus norvegicus; experiment: Percent change in total cholesterol in cholic acid (0.5%)-cholesterol (1.5%)-peanut oil (5.5%)-fed rats; assay type: functional
Method in brief: (§1)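 Acute screen: rats given a single gavage dose, 50 mg/kg standard unless noted, suspended in carboxymethylcellulose plus Tween-20 in water, then a single high-fat, high-cholesterol meal (0.5% cholic acid, 1.5% cholesterol, 5.5% peanut oil). Overnight rise in plasma total cholesterol measured as % change versus control. Stomachs checked for food. ANOVA with Fisher's multiple range test, p<0.05.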

| Compound | Change [%] |
| --- | --- |
| CC(C)c1cccc(C(C)C)c1NC(=O)NCC(NCc1ccoc1)c1ccccc1 (stereo not given) | -38 |
| CC(C)c1cccc(C(C)C)c1NC(=O)NCC(NCc1cccc([N+](=O)[O-])c1)c1ccccc1 (single isomer, unassigned; (-)) | -32 |
| CCCCCCC(=O)NC(COC(=O)Nc1c(C(C)C)cccc1C(C)C)c1ccccc1 (stereo in doubt; 34a(-)) | -2 |
| CC(C)c1cccc(C(C)C)c1NC(=O)NCC(NC(=O)c1ccc(C(F)(F)F)cc1)c1ccccc1 (stereo not given) | -9 |
| CC(C)c1cccc(C(C)C)c1OC(=O)NCC(NC(=O)OC(C)(C)C)c1ccccc1 (single isomer, unassigned; (-)) | 20 |
| CCCCC(=O)NCC(CNC(=O)Nc1c(C(C)C)cccc1C(C)C)c1ccccc1 (stereo not given) | -6 |
| CCCCCCCCCCNC(CNC(=O)Nc1c(C(C)C)cccc1C(C)C)c1ccccc1 (racemic) | -38 |
| CCCCCCCCCC(=O)NC(CNC(=O)Oc1c(C(C)C)cccc1C(C)C)c1ccccc1 (racemic) | 25 |
| COc1ccc(C(=O)NC(CNC(=O)Nc2c(C(C)C)cccc2C(C)C)c2ccccc2)cc1 (stereo not given) | -7 |
| CCCC(CCC)(CNC(=O)Nc1c(C(C)C)cccc1C(C)C)NC(=O)c1ccc(OC)cc1 | -25 |
| CC(C)c1cccc(C(C)C)c1NC(=O)NCC(NC(=O)CCCCCBr)c1ccccc1 (stereo not given) | -36 |
| CC(C)c1cccc(C(C)C)c1NC(=O)NCC(NC(=O)c1ccco1)c1ccccc1 (stereo not given) | -37 |
| CC(C)c1cccc(C(C)C)c1NC(=O)NCC(NC(=O)c1cc2ccccc2[nH]1)c1ccccc1 (stereo not given) | -3 |
| CCCCCCCCCC(=O)NC(CNC(=O)Nc1c(C(C)C)cccc1C(C)C)c1ccccc1 (stereo not given) | -29 |
| CC(C)c1cccc(C(C)C)c1NC(=O)NCC(NC(=O)c1ccc2ccccc2n1)c1ccccc1 (stereo not given) | -31 |

test system: Rattus norvegicus; experiment: Percent change in total cholesterol in cholic acid (0.5%)-cholesterol (1.5%)-peanut oil (5.5%)-fed rats (50 mg/kg was administered as the standard dose); No change; assay type: functional, organism-based; method in brief: as §1

| Compound | Change |
| --- | --- |
| CCCCCCC(=O)NCC(CNC(=O)Nc1c(C(C)C)cccc1C(C)C)c1ccccc1 (stereo not given) | inactive |
| CC(C)=CCCC(C)CC(=O)NC(CNC(=O)Nc1c(C(C)C)cccc1C(C)C)c1ccccc1 (stereo not given) | inactive |
| CCCCCCCCCCCCCCCC(=O)NC(CNC(=O)Nc1c(C(C)C)cccc1C(C)C)c1ccccc1 (stereo not given) | inactive |
| CCCCCCCCCCCCCCCCNC(CNC(=O)Nc1c(C(C)C)cccc1C(C)C)c1ccccc1 (racemic) | inactive |
| CC(C)c1cccc(C(C)C)c1NC(=O)NCC(NC(=O)CCCCCN(C)C)c1ccccc1 (stereo not given) | inactive |
| COCCCCCC(=O)NC(CNC(=O)Nc1c(C(C)C)cccc1C(C)C)c1ccccc1 (stereo not given) | inactive |
| COC(=O)CCCCC(=O)NC(CNC(=O)Nc1c(C(C)C)cccc1C(C)C)c1ccccc1 (stereo not given) | inactive |
| CC(C)c1cccc(C(C)C)c1NC(=O)NCC(NC(=O)c1c(Cl)cccc1Cl)c1ccccc1 (stereo not given) | inactive |
| CCCCCCC(=O)NC(CNC(=O)Nc1c(C(C)C)cccc1C(C)C)c1ccccc1 (stereo not given) | inactive |
| CCCCCCCCCCCC(=O)NCC(CNC(=O)Nc1c(C(C)C)cccc1C(C)C)c1ccccc1 (stereo not given) | inactive |
| CCOC(=O)N1CCN(CCCCCC(=O)NC(CNC(=O)Nc2c(C(C)C)cccc2C(C)C)c2ccccc2)CC1 (stereo not given) | inactive |
| CC(C)c1cccc(C(C)C)c1NC(=O)NCC(NC(=O)c1ccccc1)c1ccccc1 (stereo not given) | inactive |
| CC(C)c1cccc(C(C)C)c1NC(=O)NCC(CNC(=O)c1ccccc1)c1ccccc1 (stereo not given) | inactive |
| CC(=O)NC(CNC(=O)Nc1c(C(C)C)cccc1C(C)C)c1ccccc1 (stereo not given) | inactive |
| CC(C)c1cccc(C(C)C)c1NC(=O)NCC(NC(=O)CCCCCN)c1ccccc1 (stereo not given) | inactive |

molecular target: Sterol O-acyltransferase 1 (Oryctolagus cuniculus); experiment: In vitro inhibition of rabbit intestinal acyl coenzyme A:cholesterol acyltransferase using [1-14C]oleolyl-CoA

| Compound | IC50 [nM] |
| --- | --- |
| CCCCCCC(=O)NCC(CNC(=O)Nc1c(C(C)C)cccc1C(C)C)c1ccccc1 (stereo not given) | 650 |
| CC(C)=CCCC(C)CC(=O)NC(CNC(=O)Nc1c(C(C)C)cccc1C(C)C)c1ccccc1 (stereo not given) | 400 |
| CCCCCCCCCCCCCCCC(=O)NC(CNC(=O)Nc1c(C(C)C)cccc1C(C)C)c1ccccc1 (stereo not given) | 81 |
| CCCCCCCCCCCCCCCCNC(CNC(=O)Nc1c(C(C)C)cccc1C(C)C)c1ccccc1 (racemic) | 120 |
| CC(C)c1cccc(C(C)C)c1NC(=O)NCC(NC(=O)CCCCCN(C)C)c1ccccc1 (stereo not given) | 4200 |
| COCCCCCC(=O)NC(CNC(=O)Nc1c(C(C)C)cccc1C(C)C)c1ccccc1 (stereo not given) | 380 |
| COC(=O)CCCCC(=O)NC(CNC(=O)Nc1c(C(C)C)cccc1C(C)C)c1ccccc1 (stereo not given) | 2600 |
| CC(C)c1cccc(C(C)C)c1NC(=O)NCC(NC(=O)c1c(Cl)cccc1Cl)c1ccccc1 (stereo not given) | 1200 |
| CCCCCCC(=O)NC(CNC(=O)Nc1c(C(C)C)cccc1C(C)C)c1ccccc1 (stereo not given) | 150 |
| CCCCCCCCCCCC(=O)NCC(CNC(=O)Nc1c(C(C)C)cccc1C(C)C)c1ccccc1 (stereo not given) | 79 |
| CCOC(=O)N1CCN(CCCCCC(=O)NC(CNC(=O)Nc2c(C(C)C)cccc2C(C)C)c2ccccc2)CC1 (stereo not given) | 2800 |
| CC(C)c1cccc(C(C)C)c1NC(=O)NCC(NC(=O)c1ccccc1)c1ccccc1 (stereo not given) | 530 |
| CC(C)c1cccc(C(C)C)c1NC(=O)NCC(CNC(=O)c1ccccc1)c1ccccc1 (stereo not given) | 1900 |
| CC(C)c1cccc(C(C)C)c1NC(=O)NCC(NCc1ccoc1)c1ccccc1 (stereo not given) | 48 |
| CC(=O)NC(CNC(=O)Nc1c(C(C)C)cccc1C(C)C)c1ccccc1 (stereo not given) | 2500 |
| CC(C)c1cccc(C(C)C)c1NC(=O)NCC(NCc1cccc([N+](=O)[O-])c1)c1ccccc1 (single isomer, unassigned; (-)) | 45 |
| CCCCCCC(=O)NC(COC(=O)Nc1c(C(C)C)cccc1C(C)C)c1ccccc1 (stereo in doubt; 34a(-)) | 570 |
| CC(C)c1cccc(C(C)C)c1NC(=O)NCC(NC(=O)c1ccc(C(F)(F)F)cc1)c1ccccc1 (stereo not given) | 510 |
| CC(C)c1cccc(C(C)C)c1OC(=O)NCC(NC(=O)OC(C)(C)C)c1ccccc1 (single isomer, unassigned; (-)) | 430 |
| CCCCC(=O)NCC(CNC(=O)Nc1c(C(C)C)cccc1C(C)C)c1ccccc1 (stereo not given) | 610 |
| CCCCCCCCCCNC(CNC(=O)Nc1c(C(C)C)cccc1C(C)C)c1ccccc1 (racemic) | 83 |
| CCCCCCCCCC(=O)NC(CNC(=O)Oc1c(C(C)C)cccc1C(C)C)c1ccccc1 (racemic) | 760 |
| COc1ccc(C(=O)NC(CNC(=O)Nc2c(C(C)C)cccc2C(C)C)c2ccccc2)cc1 (stereo not given) | 330 |
| CCCC(CCC)(CNC(=O)Nc1c(C(C)C)cccc1C(C)C)NC(=O)c1ccc(OC)cc1 | 90 |
| CC(C)c1cccc(C(C)C)c1NC(=O)NCC(NC(=O)CCCCCBr)c1ccccc1 (stereo not given) | 380 |
| CC(C)c1cccc(C(C)C)c1NC(=O)NCC(NC(=O)c1ccco1)c1ccccc1 (stereo not given) | 440 |
| CC(C)c1cccc(C(C)C)c1NC(=O)NCC(NC(=O)CCCCCN)c1ccccc1 (stereo not given) | > 5000 |
| CC(C)c1cccc(C(C)C)c1NC(=O)NCC(NC(=O)c1cc2ccccc2[nH]1)c1ccccc1 (stereo not given) | 2300 |
| CCCCCCCCCC(=O)NC(CNC(=O)Nc1c(C(C)C)cccc1C(C)C)c1ccccc1 (stereo not given) | 590 |
| CC(C)c1cccc(C(C)C)c1NC(=O)NCC(NC(=O)c1ccc2ccccc2n1)c1ccccc1 (stereo not given) | 150 |
